Key:
Human betaherpesvirus 5 [1] = assay: Antiviral activity against HCMV infected HFF cells after 5 days by dot blot assay; type: functional, organism-based
Summary of the method: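 HFF fibroblasts infected with luciferase-expressing recombinant CMV (rCMVLUC), then cultured 5 days across a range of drug concentrations. Viral DNA harvested, immobilized on membrane, hybridized with radiolabeled CMV-specific probe. IC50 = concentration giving 50% reduction of membrane-bound radioactivity relative to vehicle-only infected cells.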

[2] = Bioavailability in rat at 2 mg/kg, po; type: ADME, organism-based; conditions: in vivo
[3] = Clearance in rat; type: ADME, organism-based; conditions: in vivo
[4] = Oral bioavailability in rat; type: ADME, organism-based; conditions: in vivo
Human betaherpesvirus 5 [5] = assay: Antiviral activity against HCMV infected HFF cells after 5 to 7 days by viral yield assay; type: functional
Summary of the method: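 rCMVLUC-infected HFF cells incubated 5–7 days with varying drug concentrations; viral yield determined by immunofluorescence using human anti-HCMV antiserum.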

[6] = Cytotoxicity against human Jurkat cells by alamar blue assay; type: cell-based
Summary of the method: (§1)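 Cells seeded and exposed to a range of compound concentrations; Alamar blue added at 0, 24, 48 and 72 h, fluorescence read after further 3 h incubation. IC50 = concentration inhibiting cell growth by 50%.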

[7] = Cytotoxicity against HFF cells by alamar blue assay; type: cell-based; conditions: human; summary of the method: as §1
[8] = Cytotoxicity against human bone marrow cells assessed as inhibition of CFU-GM formation after 15 days; type: cell-based, Bone marrow cell
Summary of the method: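 Human bone marrow cells washed in IMDM–2% FBS, viable nucleated/mononuclear cells counted, adjusted to 10⁶ cells/mL, drug added, diluted 1:10 in methylcellulose medium and plated. After 15 days at 37 °C, humid 5% CO₂, CFU-GM colonies counted microscopically; IC50 = concentration halving colony formation.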

[9] = Human betaherpesvirus 5, HFF, 120 h

| Structure (SMILES) | IC50 (Human betaherpesvirus 5 [1]; [9]) | also measured |
| --- | --- | --- |
| CCSCCNc1nc(C)c([N+](=O)[O-])c(-n2ccnc2C)n1 | 200 nM |  |
| Cc1nc(NCc2ccc(C(F)(F)F)cc2F)nc(-n2ccnc2C)c1[N+](=O)[O-] | 200 nM |  |
| CCNc1nc(C)c([N+](=O)[O-])c(-n2ccnc2C)n1 | 1000 nM |  |
| CCC(C)Nc1nc(C)c([N+](=O)[O-])c(-n2ccnc2C)n1 (stereo not given) | 500 nM |  |
| COCC(C)Nc1nc(C)c([N+](=O)[O-])c(-n2ccnc2C)n1 (stereo not given) | 900 nM |  |
| Cc1nc(NC2CCS(=O)(=O)CC2)nc(-n2ccnc2C)c1[N+](=O)[O-] | > 5000 nM |  |
| Cc1nc(NCC2CCCCO2)nc(-n2ccnc2C)c1[N+](=O)[O-] (stereo not given) | 4000 nM |  |
| Cc1nc(NCc2ccc(F)cc2)nc(-n2ccnc2C)c1[N+](=O)[O-] | 150 nM |  |
| Cc1nc(NC(C)CCc2ccccc2)nc(-n2ccnc2C)c1[N+](=O)[O-] (stereo not given) | 350 nM |  |
| COCCCNc1nc(C)c([N+](=O)[O-])c(-n2ccnc2C)n1 | 2300 nM |  |
| Cc1ccccc1CNc1nc(C)c([N+](=O)[O-])c(-n2ccnc2C)n1 | 200 nM |  |
| Cc1nc(N[C@H]2COC[C@H]2C)nc(-n2ccnc2C)c1[N+](=O)[O-] | 200 nM |  |
| Cc1nc(N)nc(-n2ccnc2C)c1[N+](=O)[O-] | 2000 nM | bioavailability [2]: 59% |
| Cc1nc(N[C@@H]2COC[C@@H]2C)nc(-n2ccnc2C)c1[N+](=O)[O-] | 150 nM |  |
| Cc1nc(NC2CCSC2)nc(-n2ccnc2C)c1[N+](=O)[O-] (stereo not given) | 250 nM |  |
| Cc1nc(N[C@H]2CC=CC[C@@H]2C)nc(-n2ccnc2C)c1[N+](=O)[O-] | 300 nM |  |
| Cc1nc(NCc2cc(F)ccc2F)nc(-n2ccnc2C)c1[N+](=O)[O-] | 150 nM |  |
| Cc1nc(NC[C@@H]2OCCC[C@H]2C)nc(-n2ccnc2C)c1[N+](=O)[O-] | 400 nM |  |
| CCS(=O)(=O)CCNc1nc(C)c([N+](=O)[O-])c(-n2ccnc2C)n1 | 1300 nM |  |
| Cc1nc(NCc2ccc(Cl)c(Cl)c2)nc(-n2ccnc2C)c1[N+](=O)[O-] | 200 nM |  |
| Cc1nc(NC2CCCCC2)nc(-n2ccnc2C)c1[N+](=O)[O-] | 200 nM |  |
| Cc1nc(NC2CCC(C)CC2)nc(-n2ccnc2C)c1[N+](=O)[O-] (stereo not given) | 200 nM |  |
| Cc1nc(N[C@@H]2CCO[C@H]2C)nc(-n2ccnc2C)c1[N+](=O)[O-] | 600 nM |  |
| Cc1nc(NC2CCC(C)C2)nc(-n2ccnc2C)c1[N+](=O)[O-] (stereo not given) | 100 nM |  |
| Cc1nc(N[C@@H]2COC[C@@H]2C)nc(-n2ccnc2C)c1[N+](=O)[O-].Cl |  | EC99.9 (Human betaherpesvirus 5 [5]): 0.4 µM; CC50 [6]: 50000 nM; CC50 [7]: 100000 nM; IC50 (Human betaherpesvirus 5 [1]; hff): 130 nM; CC50 at 360 h [8]: 50000 nM; clearance [3]: 23.3 mL/min/kg; bioavailability [4]: 21% |
| Nc1ccn(C[C@@H](CO)OCP(=O)(O)O)c(=O)n1.O.O [CIDOFOVIR] | 350 nM | EC99.9 (Human betaherpesvirus 5 [5]): 0.9 µM; CC50 [6]: 100000 nM; CC50 [7]: 100000 nM; CC50 at 360 h [8]: 6000 nM |

Continued, in another order:

| IC50 (Human betaherpesvirus 5 [1]; [9]) | Structure (SMILES) | also measured |
| --- | --- | --- |
| 250 nM | Cc1nc(NCc2ccc(F)cc2Cl)nc(-n2ccnc2C)c1[N+](=O)[O-] |  |
| 200 nM | Cc1nc(NCc2cccc(Cl)c2Cl)nc(-n2ccnc2C)c1[N+](=O)[O-] |  |
| 500 nM | Cc1nc(NCc2ccccn2)nc(-n2ccnc2C)c1[N+](=O)[O-] |  |
| 600 nM | Cc1nc(NC2CCCC2)nc(-n2ccnc2C)c1[N+](=O)[O-] |  |
| 500 nM | Cc1nc(N[C@@H]2CCO[C@@H]2C)nc(-n2ccnc2C)c1[N+](=O)[O-] |  |
| 1000 nM | Cc1nc(NCC2CCCO2)nc(-n2ccnc2C)c1[N+](=O)[O-] (stereo not given) |  |
| 300 nM | Cc1nc(NCC2OCCC2C)nc(-n2ccnc2C)c1[N+](=O)[O-] (stereo not given) |  |
| 1600 nM | Cc1ccc(CNc2nc(C)c([N+](=O)[O-])c(-n3ccnc3C)n2)cc1 |  |
| 130 nM | Cc1nc(NC(C)CC(C)C)nc(-n2ccnc2C)c1[N+](=O)[O-] (stereo not given) |  |
| 500 nM | Cc1cccc(CNc2nc(C)c([N+](=O)[O-])c(-n3ccnc3C)n2)c1 |  |
| 2000 nM | Cc1nc(N[C@H]2CCS(=O)(=O)[C@@H]2C)nc(-n2ccnc2C)c1[N+](=O)[O-] |  |
| 200 nM | Cc1nc(NCc2ccc(C(F)(F)F)cc2)nc(-n2ccnc2C)c1[N+](=O)[O-] |  |
| 300 nM | Cc1nc(NCc2cccc(OC(F)(F)F)c2)nc(-n2ccnc2C)c1[N+](=O)[O-] |  |
| 800 nM | Cc1nc(NCc2cccnc2)nc(-n2ccnc2C)c1[N+](=O)[O-] |  |
| 120 nM | Cc1nc(NCC2CCCCC2)nc(-n2ccnc2C)c1[N+](=O)[O-] |  |
| 150 nM | Cc1nc(NC2CCC[C@H](C)C2)nc(-n2ccnc2C)c1[N+](=O)[O-] (stereo not given in full) |  |
| 150 nM | Cc1nc(NC2CCC[C@@H](C)C2)nc(-n2ccnc2C)c1[N+](=O)[O-] (stereo not given in full) |  |
| 300 nM | COc1cccc(CNc2nc(C)c([N+](=O)[O-])c(-n3ccnc3C)n2)c1 |  |
| 100 nM | Cc1nc(N[C@H]2CCCC[C@@H]2C)nc(-n2ccnc2C)c1[N+](=O)[O-] |  |

| IC50 (Human betaherpesvirus 5 [1]; [9]) | Structure (SMILES) | also measured |
| --- | --- | --- |
| 700 nM | Cc1nc(N[C@H]2CCCC[C@H]2C)nc(-n2ccnc2C)c1[N+](=O)[O-] |  |
| 700 nM | Cc1nc(NC2CCCOC2C)nc(-n2ccnc2C)c1[N+](=O)[O-] (stereo not given) |  |
| 90 nM | CC[C@H]1CCCC[C@@H]1Nc1nc(C)c([N+](=O)[O-])c(-n2ccnc2C)n1 |  |
| 100 nM | CC[C@@H]1CC=CC[C@@H]1Nc1nc(C)c([N+](=O)[O-])c(-n2ccnc2C)n1 |  |
| 300 nM | Cc1nc(NCCC(C)C)nc(-n2ccnc2C)c1[N+](=O)[O-] |  |
| 2300 nM | Cc1nc(NC(C)CCC(C)C)nc(-n2ccnc2C)c1[N+](=O)[O-] (stereo not given) |  |
| 15000 nM | Cc1nc(NCc2cc(C(F)(F)F)cc(C(F)(F)F)c2)nc(-n2ccnc2C)c1[N+](=O)[O-] |  |
| 200 nM | Cc1nc(NCc2ccccc2OC(F)(F)F)nc(-n2ccnc2C)c1[N+](=O)[O-] |  |
| 80 nM | Cc1nc(NC2CCCCC2C)nc(-n2ccnc2C)c1[N+](=O)[O-] (stereo not given) |  |
| 130 nM | Cc1nc(N[C@H]2CCOC[C@@H]2C)nc(-n2ccnc2C)c1[N+](=O)[O-] | clearance [3]: 36.7 mL/min/kg; bioavailability [4]: 57% |
| 500 nM | Cc1nc(NC2CCCC2C)nc(-n2ccnc2C)c1[N+](=O)[O-] (stereo not given) |  |
| 3000 nM | Cc1nc(NC2CCOCC2)nc(-n2ccnc2C)c1[N+](=O)[O-] |  |
| 400 nM | Cc1nc(NC2CCSCC2)nc(-n2ccnc2C)c1[N+](=O)[O-] |  |
| 300 nM | Cc1nc(NCc2ccc(Cl)cc2)nc(-n2ccnc2C)c1[N+](=O)[O-] |  |
| 250 nM | Cc1nc(NCc2cccc(F)c2)nc(-n2ccnc2C)c1[N+](=O)[O-] |  |
| 400 nM | Cc1nc(NCc2ccc(F)c(F)c2)nc(-n2ccnc2C)c1[N+](=O)[O-] |  |
| 1500 nM | Cc1nc(N[C@H]2CC=CC[C@H]2C)nc(-n2ccnc2C)c1[N+](=O)[O-] |  |
| 1000 nM | Nc1nc2c(ncn2COC(CO)CO)c(=O)[nH]1 [GANCICLOVIR] | EC99.9 (Human betaherpesvirus 5 [5]): 5 µM; CC50 [6]: > 100000 nM; CC50 [7]: > 100000 nM; CC50 at 360 h [8]: 30000 nM |

Source: ChEMBL document CHEMBL1147861, “SAR studies on a novel series of human cytomegalovirus primase inhibitors” (Bioorg Med Chem Lett, 2007)
